ChEMBL document CHEMBL3414503, “Distinct novel quinazolinone exhibits selective inhibition in MGC-803 cancer cells by dictating mutant p53 function” (Eur J Med Chem, 2015)
Activity calls are given as the source filed them. The calls are words filed in the database; no cut-off is given here.

Legend:
MGC-803 [1] = test: Cell cycle arrest in human MGC803 cells assessed as accumulation at G2/M phase at 1 uM after 48 hrs by propidium iodide staining-based FACS analysis relative to control; assay type: functional
[2] = test system: Cellular tumor antigen p53 (Homo sapiens), P04637 [UNDEFINED MUTATION]; test: Inhibition of P53 mutant in human MGC803 cells assessed as decrease in p21 expression at 1 to 10 uM after 24 hrs by Western blot analysis; assay type: cell-based; conditions: MGC-803
Cellular tumor antigen p53 (Homo sapiens), P04637 [UNDEFINED MUTATION], sequence (P04637 whole entry, looked up, change not shown): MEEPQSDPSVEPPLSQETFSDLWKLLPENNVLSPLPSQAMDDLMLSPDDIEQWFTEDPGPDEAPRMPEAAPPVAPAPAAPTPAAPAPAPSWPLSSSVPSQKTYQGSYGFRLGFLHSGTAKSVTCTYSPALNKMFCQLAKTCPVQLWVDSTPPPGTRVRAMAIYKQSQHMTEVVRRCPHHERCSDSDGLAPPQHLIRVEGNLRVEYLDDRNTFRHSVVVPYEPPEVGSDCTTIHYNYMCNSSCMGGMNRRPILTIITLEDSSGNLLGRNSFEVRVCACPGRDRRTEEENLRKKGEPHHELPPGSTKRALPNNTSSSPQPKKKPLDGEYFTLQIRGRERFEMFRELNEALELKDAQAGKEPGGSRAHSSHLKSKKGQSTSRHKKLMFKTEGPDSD
Outline: (§1)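 MGC-803 cells, 3 × 10⁵ per well of a 6-well plate, exposed to compound for 24 h. Cells were washed in ice-cold PBS and lysed in sample buffer, then run on SDS-PAGE and transferred to nitrocellulose. Blots were probed with primary antibodies and […] anti-rabbit IgG and developed by ECL.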

MGC-803 [3] = test: Cell cycle arrest in human MGC803 cells assessed as accumulation at G0/G1 phase at 10 uM after 48 hrs by propidium iodide staining-based FACS analysis relative to control; assay type: functional
MGC-803 [4] = test: Induction of apoptosis in human MGC803 cells assessed as caspase-3 activation at 5 uM after 24 hrs by FITC-DEVD-FMK probe-based flow cytometric analysis (reference value: 1.8%); assay type: functional
Outline: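 Treated and control MGC-803 cells (5 µM, 24 h) harvested at 1 × 10⁶ cells/mL in RPMI 1640 + 10% FCS. Incubated with FITC-DEVD-FMK for 1 h at 37 °C, 5% CO₂, then analysed by flow cytometry with 488 nm excitation. Given as percent change versus untreated control.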

MGC-803 [5] = test: Cytotoxicity against human MGC803 cells assessed as cell size at 1 uM after 48 hrs by FACS analysis relative to control; assay type: functional
Outline: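 Cells treated 48 h with DMSO or compound at […] as printed. Forward scatter (mean FSC-H) measured by FACS and given relative to control cells.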

MGC-803 [6] = test: Induction of apoptosis in human MGC803 cells assessed as chromatin fragmentation at 1 to 10 uM after 48 hrs by Hoechst 33258 staining-based fluorescence confocal microscopic analysis; assay type: functional, cell-based
Outline: (§2)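 MGC-803 cells grown on glass slides and treated 48 h. They were then washed in PBS, fixed in 4% paraformaldehyde and permeabilized with 1% Triton X-100. After four washes, Hoechst 33258 ([…] final) was added in the last wash to stain nuclei.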

[7] = test system: Cellular tumor antigen p53 (Homo sapiens), P04637 [UNDEFINED MUTATION]; test: Inhibition of P53 mutant in human MGC803 cells assessed as change in BAX expression at 1 to 10 uM after 24 hrs by Western blot analysis; assay type: cell-based; conditions: MGC-803
MGC-803 [8] = test: Cell cycle arrest in human MGC803 cells assessed as accumulation at sub G1 phase at 1 uM after 48 hrs by propidium iodide staining-based FACS analysis relative to control; assay type: functional
[9] = test system: Cellular tumor antigen p53 (Homo sapiens), P04637 [UNDEFINED MUTATION]; test: Inhibition of P53 mutant in human MGC803 cells assessed as upregulation of Bim expression at 1 to 10 uM after 24 hrs by Western blot analysis; assay type: cell-based; conditions: MGC-803
MGC-803 [10] = test: Cell cycle arrest in human MGC803 cells assessed as accumulation at sub G1 phase at 10 uM after 48 hrs by propidium iodide staining-based FACS analysis relative to control; assay type: functional
MGC-803 [11] = test: Cytotoxicity against human MGC803 cells assessed as cell viability after 48 hrs by MTT assay; assay type: functional, cell-based; conditions: MGC-803, 48 h
Outline: (§3)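 Cells were trypsinized, seeded in 96-well plates at 2 × 10³ cells/well and grown for 24 h. Medium was then replaced with compound solutions (in DMSO, range from 0.1) for 48 h, and viability was read by MTT. Cancer lines were grown in RPMI 1640 + 10% FCS. IC50 from 3 independent experiments, each in triplicate.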

[12] = Cytotoxicity against human WI38 cells expressing wild type p53 assessed as cell viability at 1 to 10 uM after 48 hrs by MTT assay; assay type: cell-based; conditions: wi-38, 48 h
Outline: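 WI-38 normal lung fibroblasts, grown in DMEM + 10% FCS, seeded at 2 × 10³ cells/well in 96-well plates for 24 h. Then exposed to compound (in DMSO) for 48 h, with viability by MTT.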

HepG2 = test: Cytotoxicity against human HepG2 cells assessed as cell viability after 48 hrs by MTT assay; assay type: functional, cell-based; conditions: HepG2, 48 h; outline: as §3
MGC-803 [13] = test: Cell cycle arrest in human MGC803 cells assessed as accumulation at G0/G1 phase at 1 uM after 48 hrs by propidium iodide staining-based FACS analysis relative to control; assay type: functional
NCI-H460 = test: Cytotoxicity against human NCI-H460 cells assessed as cell viability after 48 hrs by MTT assay; assay type: functional, cell-based; conditions: NCI-H460, 48 h; outline: as §3
[14] = test system: Cellular tumor antigen p53 (Homo sapiens), P04637 [UNDEFINED MUTATION]; test: Inhibition of P53 mutant in human MGC803 cells assessed as downregulation of Bcl-2 expression at 1 to 10 uM after 24 hrs by Western blot analysis; assay type: cell-based; conditions: MGC-803
[15] = test system: Cellular tumor antigen p53 (Homo sapiens), P04637 [UNDEFINED MUTATION]; test: Inhibition of P53 mutant in human MGC803 cells assessed as upregulation of cdk2 activity at 1 to 10 uM after 24 hrs by Western blot analysis; conditions: MGC-803
[16] = test system: Cellular tumor antigen p53 (Homo sapiens), P04637 [UNDEFINED MUTATION]; test: Inhibition of P53 mutant phosphorylation at s392 in human MGC803 cells at 1 to 10 uM after 24 hrs by Western blot analysis; assay type: cell-based; conditions: MGC-803; outline: as §1
[17] = test system: Cellular tumor antigen p53 (Homo sapiens), P04637 [UNDEFINED MUTATION]; test: Inhibition of P53 mutant acetylation at k373 in human MGC803 cells at 1 to 10 uM after 24 hrs by Western blot analysis; assay type: cell-based; conditions: MGC-803; outline: as §1
MGC-803 [18] = test: Cell cycle arrest in human MGC803 cells assessed as accumulation at G2/M phase at 10 uM after 48 hrs by propidium iodide staining-based FACS analysis relative to control; assay type: functional
MGC-803 [19] = test: Cell cycle arrest in human MGC803 cells assessed as accumulation at S phase at 1 uM after 48 hrs by propidium iodide staining-based FACS analysis relative to control; assay type: functional
A-375 = test: Cytotoxicity against human A375 cells assessed as cell viability after 48 hrs by MTT assay; assay type: functional, cell-based; conditions: A-375, 48 h; outline: as §3
MGC-803 [20] = test: Cell cycle arrest in human MGC803 cells assessed as accumulation at S phase at 10 uM after 48 hrs by propidium iodide staining-based FACS analysis relative to control; assay type: functional
MGC-803 [21] = test: Induction of apoptosis in human MGC803 cells assessed as chromatin condensation at 1 to 10 uM after 48 hrs by Hoechst 33258 staining-based fluorescence confocal microscopic analysis; assay type: functional, cell-based; outline: as §2
[22] = test system: Cellular tumor antigen p53 (Homo sapiens), P04637 [UNDEFINED MUTATION]; test: Inhibition of P53 mutant in human MGC803 cells assessed as AIF release from mitochondria and translocation to nucleus at 1 to 10 uM after 48 hrs by immunostaining assay; assay type: cell-based; conditions: MGC-803
Outline: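 MGC-803 cells on slides, 48 h after treatment, were washed in PBS and fixed in 4% paraformaldehyde. They were immunostained for AIF with primary antibody and a Cy3-conjugated secondary.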

COc1cc2nc(/C=C/c3ccc(Cl)cc3)n(CCCN(C)C)c(=O)c2cc1OC
Activity (MGC-803 [1]): 14.1%
inhibition [2]: Active
Activity (MGC-803 [3]): 19.42%
Activity (MGC-803 [4]): 3.5%
Activity (MGC-803 [5]): 59.4%
Activity (MGC-803 [6]): Active
inhibition [7]: inactive
Activity (MGC-803 [8]): 4.89%
inhibition [9]: Active
Activity (MGC-803 [10]): 30.4%
IC50 (MGC-803 [11]): 3.18 µM
Activity [12]: Non-toxic
IC50 (HepG2): 6.96 µM
Activity (MGC-803 [13]): 51.79%
IC50 (NCI-H460): 7.15 µM
inhibition [14]: Active
inhibition [15]: Active
inhibition [16]: Active
inhibition [17]: Active
Activity (MGC-803 [18]): 20.25%
Activity (MGC-803 [19]): 29.22%
IC50 (A-375): > 20 µM
Activity (MGC-803 [20]): 29.93%
Activity (MGC-803 [21]): Active
inhibition [22]: Active
